Experimental data reported in ChEMBL document CHEMBL2176995, “An oral sphingosine 1-phosphate receptor 1 (S1P(1)) antagonist prodrug with efficacy in vivo: discovery, synthesis, and evaluation” (J Med Chem, 2012).
Activity calls are given as the source filed them. The rule behind the calls is not given here.

How the values were obtained:
Rattus norvegicus [1] = assay: Reduction in peripheral blood lymphocytes in stringent Dark Agouti to Lewis rat heterotopic vascular heart allotransplantation model at 30 mg/kg, po bid coadministered with 10 mg/kg, bid sotrastaurin measured post 50 days post transplant relative to untreated control; type: functional; design: scale not given: the % may be the effect or the level left
Procedure, shortened: (§1)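 DA donor hearts were grafted into Lewis recipients. Treatment started 3 days before transplantation: prodrug 30 mg/kg po b.i.d. (PEG200/water, pH 5) alone or with sotrastaurin 10 mg/kg po b.i.d. or everolimus 0.3 mg/kg po q.d. Grafts were followed to rejection or up to 50 days. Allografts were formalin-fixed, cut at 3 μm, stained with H&E and trichrome, and scored for rejection. Lymphocytes were counted weekly before dosing, and body weight was monitored.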

Rattus norvegicus [2] = assay: Reduction in peripheral blood lymphocytes in stringent Dark Agouti to Lewis rat heterotopic vascular heart allotransplantation model at 30 mg/kg, po bid coadministered with 0.3 mg/kg, qd everolimus measured post 50 days post transplant relative to untreated control; type: functional; design: scale not given: the % may be the effect or the level left; procedure, shortened: as §1
Rattus norvegicus [3] = assay: Induction of capillary leakage in Lewis rat Evans blue dye lung leakage model at 30 mg/kg, po bid measured 24 hrs after 6 hrs relative to untreated control; type: organism-based; design: dose 30 mg/kg, route oral; settings: in vivo
Procedure, shortened: (§2)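 Male Lewis rats were gavaged twice daily with vehicle or 30 mg/kg in 30% PEG200/buffer. Evans blue dye (20 mg/2 mL NaCl/kg iv) was given under anesthesia at 5, 23 or 95 h. One hour later the rats were bled, lungs were perfused with saline, dried at 60 °C for 24 h, weighed, and dye was extracted in formamide (24 h, 37 °C). Thoracic fluid volume was also recorded.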

Blood = assay: Cmax in Lewis rat blood assessed as level of (S)-2-{[3'-(4-Chloro-2,5-dimethylphenylsulfonylamino)-3,5-dimethylbiphenyl-4-carbonyl]methylamino}-4-dimethylaminobutyric Acid Hydrochloride at 30 mg/kg, po administered as single dose measured 8 hrs post dose; settings: in vivo
Rattus norvegicus [4] = assay: Increase in allograft survival in stringent Dark Agouti to Lewis rat heterotopic vascular heart allotransplantation model assessed as improvement in histological changes at 30 mg/kg, po bid coadministered with 10 mg/kg, bid sotrastaurin by hematoxylin and eosin staining; type: functional, organism-based; procedure, shortened: as §1
Rattus norvegicus [5] = assay: Increase in allograft survival in stringent Dark Agouti to Lewis rat heterotopic vascular heart allotransplantation model assessed as allograft mean survival time at 30 mg/kg, po bid (reference value: 6 days); type: functional
[6] = Stability in pH 5 buffer by UPLC; type: physicochemical
Rattus norvegicus [7] = assay: Induction of capillary leakage in Lewis rat Evans blue dye lung leakage model assessed as thorax fluid level at 30 mg/kg, po bid measured after 24 hrs relative to untreated control; type: organism-based; design: dose 30 mg/kg, route oral; settings: in vivo; procedure, shortened: as §2
Rattus norvegicus [8] = assay: Toxicity in stringent Dark Agouti to Lewis rat heterotopic vascular heart allotransplantation model assessed as compound tolerance at 30 mg/kg, po bid coadministered with 10 mg/kg, bid sotrastaurin; type: organism-based; settings: in vivo; procedure, shortened: as §1
Rattus norvegicus [9] = assay: Toxicity in stringent Dark Agouti to Lewis rat heterotopic vascular heart allotransplantation model assessed as change in body weight at 30 mg/kg, po bid coadministered with 10 mg/kg, bid sotrastaurin; type: organism-based; settings: in vivo; procedure, shortened: as §1
Rattus norvegicus [10] = assay: Induction of capillary leakage in Lewis rat Evans blue dye lung leakage model assessed as thorax fluid level at 30 mg/kg, po bid measured after 96 hrs relative to untreated control; type: organism-based; design: dose 30 mg/kg, route oral; settings: in vivo; procedure, shortened: as §2
Rattus norvegicus [11] = assay: Toxicity in stringent Dark Agouti to Lewis rat heterotopic vascular heart allotransplantation model assessed as change in body weight at 30 mg/kg, po bid; type: organism-based; design: dose 30 mg/kg, route oral; settings: in vivo; procedure, shortened: as §1

For `COC(=O)[C@H](CCN(C)C)N(C)C(=O)c1c(C)cc(-c2cccc(NS(=O)(=O)c3cc(C)c(Cl)cc3C)c2)cc1C`, which Activity (Rattus norvegicus [1]) is on record?
The Activity was 12%.

And the Activity (Rattus norvegicus [2])?
Its Activity is 9%.

What about the “fold change (FC)” value (Rattus norvegicus [3]) of the same compound?
Its value is 2.4.

And the Cmax (Blood)?
The Cmax was 29 ng/mL.

And the Activity (Rattus norvegicus [4])?
The Activity was “Active”.

And the MST (Rattus norvegicus [5])?
Its MST is 8 days.

And the Stability [6]?
Its Stability is greater than 53 h.

What about the Activity (Rattus norvegicus [7]) of the same compound?
Its Activity is 2 mL.

And the Activity (Rattus norvegicus [8])?
The Activity was “Non-toxic”.

What about the Activity (Rattus norvegicus [9]) of the same compound?
The Activity was “Non-toxic”.

What about the Activity (Rattus norvegicus [10]) of the same compound?
Its Activity is “Non-toxic”.

And the Activity (Rattus norvegicus [11])?
Its Activity is “Non-toxic”.
